For test [1], the target named is Mast/stem cell growth factor receptor Kit (Homo sapiens) (UniProt P10721). The experiment in a line: Inhibition of cKIT using ATP as substrate.
For test [2], the target named is Phosphatidylinositol 4-kinase beta (Homo sapiens, UniProt Q9UBF8). Description: Inhibition of PI4Kbeta using ATP as substrate.
The nature of test [3]: Growth inhibition of human RS4:11 cells after 48 hrs by WST-1 assay. The class given is functional, cell-based. Conditions: RS4-11, 48 h. The method in brief:
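Compound (0–10 μM) added to the culture medium and incubated 48 h. Proliferation and viability read by WST-1 reagent. Survival expressed as percentage of control cultures and IC50 derived by curve fitting.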

Test [4] has as its target Phosphatidylinositol 4,5-bisphosphate 3-kinase catalytic subunit alpha isoform (Homo sapiens, UniProt P42336). Description: Inhibition of PI3Kalpha using ATP as substrate.

The source made the active and inactive calls. No cut-off for these calls is given here.

Mast/stem cell growth factor receptor Kit (Homo sapiens), sequence (P10721 whole entry): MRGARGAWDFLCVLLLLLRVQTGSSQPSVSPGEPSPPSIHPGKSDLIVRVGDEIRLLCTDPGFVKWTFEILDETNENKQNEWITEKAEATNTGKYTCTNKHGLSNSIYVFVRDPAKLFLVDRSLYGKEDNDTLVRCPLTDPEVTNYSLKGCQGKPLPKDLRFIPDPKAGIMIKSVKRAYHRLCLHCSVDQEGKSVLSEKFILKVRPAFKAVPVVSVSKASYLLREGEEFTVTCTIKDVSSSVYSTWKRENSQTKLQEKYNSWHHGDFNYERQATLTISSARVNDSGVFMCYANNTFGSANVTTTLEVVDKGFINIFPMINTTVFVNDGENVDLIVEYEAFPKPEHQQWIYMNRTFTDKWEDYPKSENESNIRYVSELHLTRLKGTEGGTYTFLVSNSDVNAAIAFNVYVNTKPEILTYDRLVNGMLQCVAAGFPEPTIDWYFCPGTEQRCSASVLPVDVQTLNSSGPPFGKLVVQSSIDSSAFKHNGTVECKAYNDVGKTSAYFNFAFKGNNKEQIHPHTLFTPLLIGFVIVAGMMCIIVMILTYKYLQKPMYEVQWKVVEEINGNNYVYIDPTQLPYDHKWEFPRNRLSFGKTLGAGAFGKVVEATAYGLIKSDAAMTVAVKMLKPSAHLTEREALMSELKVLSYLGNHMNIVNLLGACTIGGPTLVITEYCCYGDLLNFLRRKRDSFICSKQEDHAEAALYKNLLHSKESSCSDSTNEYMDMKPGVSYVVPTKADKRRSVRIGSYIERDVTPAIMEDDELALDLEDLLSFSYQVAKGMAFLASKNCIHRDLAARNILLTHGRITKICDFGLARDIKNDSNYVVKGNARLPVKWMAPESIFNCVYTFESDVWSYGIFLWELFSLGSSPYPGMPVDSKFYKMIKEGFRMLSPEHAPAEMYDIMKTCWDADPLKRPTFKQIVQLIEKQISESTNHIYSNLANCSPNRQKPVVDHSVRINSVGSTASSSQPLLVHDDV
Phosphatidylinositol 4-kinase beta, sequence (Q9UBF8 whole entry): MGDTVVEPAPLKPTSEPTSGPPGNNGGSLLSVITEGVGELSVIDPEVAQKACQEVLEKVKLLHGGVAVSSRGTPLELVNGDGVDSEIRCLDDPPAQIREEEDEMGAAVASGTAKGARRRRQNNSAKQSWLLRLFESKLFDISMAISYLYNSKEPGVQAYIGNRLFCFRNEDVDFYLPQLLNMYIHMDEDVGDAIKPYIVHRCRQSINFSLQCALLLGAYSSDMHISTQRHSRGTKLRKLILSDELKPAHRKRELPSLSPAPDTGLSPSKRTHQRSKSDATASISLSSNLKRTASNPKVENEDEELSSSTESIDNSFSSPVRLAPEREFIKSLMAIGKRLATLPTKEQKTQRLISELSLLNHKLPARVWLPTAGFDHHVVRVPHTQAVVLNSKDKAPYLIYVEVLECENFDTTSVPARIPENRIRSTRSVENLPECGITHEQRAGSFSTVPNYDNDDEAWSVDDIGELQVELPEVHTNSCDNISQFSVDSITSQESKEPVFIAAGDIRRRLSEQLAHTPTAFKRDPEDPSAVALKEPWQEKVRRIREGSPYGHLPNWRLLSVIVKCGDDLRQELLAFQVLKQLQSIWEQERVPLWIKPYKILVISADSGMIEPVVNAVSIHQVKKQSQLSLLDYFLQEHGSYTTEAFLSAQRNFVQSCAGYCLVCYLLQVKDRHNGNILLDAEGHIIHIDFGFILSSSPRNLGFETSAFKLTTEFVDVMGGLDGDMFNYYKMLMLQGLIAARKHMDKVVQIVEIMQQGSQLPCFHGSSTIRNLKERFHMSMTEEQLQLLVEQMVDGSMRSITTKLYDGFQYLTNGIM
Phosphatidylinositol 4,5-bisphosphate 3-kinase catalytic subunit alpha isoform, sequence (P42336 whole entry, canonical isoform): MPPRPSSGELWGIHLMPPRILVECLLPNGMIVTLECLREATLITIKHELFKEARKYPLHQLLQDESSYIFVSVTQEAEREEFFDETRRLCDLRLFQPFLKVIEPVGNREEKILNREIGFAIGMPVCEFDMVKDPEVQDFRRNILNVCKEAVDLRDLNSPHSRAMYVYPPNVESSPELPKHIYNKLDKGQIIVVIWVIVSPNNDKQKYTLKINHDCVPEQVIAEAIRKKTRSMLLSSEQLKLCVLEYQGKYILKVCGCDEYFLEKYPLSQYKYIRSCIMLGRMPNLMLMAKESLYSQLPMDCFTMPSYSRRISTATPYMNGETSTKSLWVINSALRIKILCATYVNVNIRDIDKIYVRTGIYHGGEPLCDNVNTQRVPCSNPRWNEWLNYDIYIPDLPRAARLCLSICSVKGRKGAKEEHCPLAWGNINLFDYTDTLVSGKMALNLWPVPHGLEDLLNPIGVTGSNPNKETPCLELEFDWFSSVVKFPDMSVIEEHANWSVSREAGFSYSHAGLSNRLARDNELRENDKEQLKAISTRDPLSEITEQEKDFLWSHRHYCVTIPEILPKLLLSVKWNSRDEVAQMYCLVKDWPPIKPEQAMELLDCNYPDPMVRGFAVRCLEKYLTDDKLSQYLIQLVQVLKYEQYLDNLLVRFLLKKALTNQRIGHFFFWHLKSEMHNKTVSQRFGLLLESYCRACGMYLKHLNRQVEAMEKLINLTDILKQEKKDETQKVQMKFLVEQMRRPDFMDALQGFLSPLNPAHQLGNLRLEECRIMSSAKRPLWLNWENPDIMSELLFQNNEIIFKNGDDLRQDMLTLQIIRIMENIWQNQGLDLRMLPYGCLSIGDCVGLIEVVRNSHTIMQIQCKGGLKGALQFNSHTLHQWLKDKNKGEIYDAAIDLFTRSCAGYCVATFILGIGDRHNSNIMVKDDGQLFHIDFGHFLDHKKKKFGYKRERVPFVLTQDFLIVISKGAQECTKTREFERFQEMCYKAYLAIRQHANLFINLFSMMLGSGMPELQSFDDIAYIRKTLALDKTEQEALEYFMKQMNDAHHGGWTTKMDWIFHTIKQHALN

For `CN1CCC2(CC1)NC(=O)c1c(c3ccc(Cl)c(Cl)c3n1C)C2C#N` (racemic), in test [1], the inhibition entry was “inactive”.

As to `Cn1c2c(c3ccc(Cl)c(Cl)c31)C(C#N)C1(CCNCC1)NC2=O` (racemic), the half-maximal inhibitory concentration (IC50) is 2.5 µM in test [2], 3.57 µM in test [3] and more than 9.1 µM in test [4].

These data come from ChEMBL document CHEMBL1944596, “7,8-dichloro-1-oxo-β-carbolines as a versatile scaffold for the development of potent and selective kinase inhibitors with unusual binding modes” (J Med Chem, 2012).
